For orientation: IC50 means the concentration at which inhibition is half-maximal. Low values mean greater potency, high ones weaker potency. What is called inhibition is the relative decrease from the control value, in per cent. Read a high inhibition as strong suppression.

These results are taken from ChEMBL document CHEMBL1126285, “Novel benzothiophene-, benzofuran-, and naphthalenecarboxamidotetrazoles as potential antiallergy agents” (J Med Chem, 1992).

The species entered for test [1] is Homo sapiens. Description: Evaluated for the inhibition of superoxide (O2 -) anion release from human neutrophils. It is filed as functional. The method, boiled down:
(§1)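 Neutrophil preparations (~98% purity) were isolated by Ficoll-Hypaque gradient centrifugation of anticoagulant-treated venous blood and stimulated with serum-opsonized zymosan. Respiratory burst was read as superoxide-mediated reduction of cytochrome C.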

The species entered for test [2] is Homo sapiens. Put plainly: Evaluated for the inhibition of human basophil histamine release stimulated by anti-Immunoglobulin E (IgE) at a concentration of 33 uM. The class given is functional. In short, it runs like this:
(§2)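 Whole blood from well-characterized allergic donors; after red-cell sedimentation, leukocytes were washed and resuspended in buffer, preincubated with compound, then challenged with anti-IgE. Histamine was read by automated fluorometric assay, with inhibition taken against anti-IgE-challenged nondrug controls. IC50 runs used 3-fold steps over 1-100 μM.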

For test [3], the species on record is Homo sapiens. Description: Evaluated for the inhibition of human basophil histamine release stimulated by anti-Immunoglobulin E (IgE) at a concentration of 10 uM; inactive. The class given is functional. The method, boiled down:
as §2

The species named for test [4] is Homo sapiens. Description: Inhibition of anti-IgE stimulated release of histamine from human chopped lung by 50% of control value. The class given is functional. The method, boiled down:
(§3)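 Human lung tissue was washed, and ~400 mg portions were placed in 37 °C buffer. After 10 min in Tyrode's buffer, drug or vehicle was added; 10 min later, tissue was challenged with anti-IgE (final dilution 3:1000) for 30 min. Supernatant histamine was assayed, giving the concentration for 50% inhibition versus control.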

For test [5], the species on record is Homo sapiens. Description: Inhibition of anti-IgE stimulated release of leukotriene C4/D4 (LTC4/D4) from human chopped lung by 50% of control value. The class given is functional. The method, boiled down:
(§4)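 Human lung tissue (~400 mg portions) was incubated 10 min in Tyrode's buffer at 37 °C, dosed with drug or vehicle, and challenged 10 min later with anti-IgE (final 3:1000) for 30 min. Supernatant leukotrienes or thromboxane were measured by RIA kits, giving the concentration for 50% inhibition of control release.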

The species entered for test [6] is Homo sapiens. Description: Evaluated for the inhibition of human basophil histamine release stimulated by anti-Immunoglobulin E (IgE) at a concentration of 10 uM. It is filed as functional. In short, it runs like this: as §2
The species entered for test [7] is Homo sapiens. Put plainly: Inhibition of anti-IgE stimulated release of Thromboxane B2 (TXB2) from human chopped lung by 50% of control value. The class given is functional. The method, boiled down: as §4
The nature of test [8]: Compound was evaluated for the inhibition of superoxide (O2 -) anion release from human neutrophils at 100 uM; inactive. It is filed as functional. In short, it runs like this: as §1
Test [9] is described as follows: Compound was evaluated for the inhibition of serum-opsonized zymosan stimulated superoxide (O2-) release from human neutrophil. It is filed as functional. The method, boiled down: as §1
For test [10], the species on record is Homo sapiens. Put plainly: Compound was evaluated for the inhibition of anti-IgE stimulated TXB2 release from human basophil. The class given is functional.
The nature of test [11]: Concentration inhibiting anti-IgE stimulated release of histamine from human chopped lung by 50% of control value. The class given is functional, tissue-based. In short, it runs like this: as §3
The species named for test [12] is Homo sapiens. Description: Compound was evaluated for the inhibition of serum-opsonized zymosan stimulated TXB2 release from human neutrophil. The class given is functional. The method, boiled down: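 Human polymorphonuclear leukocytes (~98% neutrophils) came from anticoagulant-treated venous blood via Ficoll-Hypaque centrifugation. They were stimulated with serum-opsonized zymosan, and TxB2 release was measured by radioimmunoassay.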

Test [13] can be described thus: Compound was evaluated for the inhibition of anti-IgE stimulated histamine release from human basophil. The class given is functional. In short, it runs like this: as §2
Test [14] is described as follows: Concentration inhibiting anti-IgE stimulated release of leukotriene C4/D4 (LTC4/D4) from human chopped lung by 50% of control value. The class given is functional, tissue-based. In short, it runs like this: as §4
The nature of test [15]: Compound was evaluated for the inhibition of serum-opsonized zymosan stimulated superoxide (O2-) release from human eosinophil. The class given is functional. The method, boiled down: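 Eosinophils were enriched above 95% purity by discontinuous Percoll gradient centrifugation after Ficoll-Hypaque separation of venous blood leukocytes. Cells were stimulated with serum-opsonized zymosan, and superoxide was measured as cytochrome C reduction.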

Test [16] deals with T1, Eosinophil peroxidase (Homo sapiens) (UniProt P11678).
T1 sequence (whole entry): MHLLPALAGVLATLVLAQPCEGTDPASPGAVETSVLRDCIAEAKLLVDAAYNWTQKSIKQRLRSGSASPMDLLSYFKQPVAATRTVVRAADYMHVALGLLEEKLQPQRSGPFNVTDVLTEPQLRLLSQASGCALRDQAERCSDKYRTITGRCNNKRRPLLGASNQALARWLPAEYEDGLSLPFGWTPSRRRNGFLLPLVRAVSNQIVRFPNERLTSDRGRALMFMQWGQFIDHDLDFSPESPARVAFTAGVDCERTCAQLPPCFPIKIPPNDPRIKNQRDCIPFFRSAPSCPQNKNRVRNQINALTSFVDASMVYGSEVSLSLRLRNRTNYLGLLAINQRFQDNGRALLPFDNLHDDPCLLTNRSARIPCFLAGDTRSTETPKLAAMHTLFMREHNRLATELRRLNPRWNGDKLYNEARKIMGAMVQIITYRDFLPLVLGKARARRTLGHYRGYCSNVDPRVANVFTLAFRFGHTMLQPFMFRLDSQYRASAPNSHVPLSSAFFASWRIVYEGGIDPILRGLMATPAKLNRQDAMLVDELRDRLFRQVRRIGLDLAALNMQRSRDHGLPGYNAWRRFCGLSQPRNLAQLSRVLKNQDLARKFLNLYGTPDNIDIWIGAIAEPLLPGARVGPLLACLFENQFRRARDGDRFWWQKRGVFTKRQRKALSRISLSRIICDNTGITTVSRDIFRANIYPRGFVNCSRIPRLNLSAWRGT
Put plainly: Compound was evaluated for the inhibition of serum-opsonized zymosan stimulated eosinophil peroxidase release from human eosinophil; Inactive. It is filed as functional. Particulars: concentration not given here.

Test [17] in a line: Compound was evaluated for the inhibition of human basophil histamine release stimulated by anti-Immunoglobulin E (IgE) at a concentration of 33 uM; inactive. It is filed as functional. In short, it runs like this:
as §2

`CC(C)Oc1c(C(=O)Nc2nn[nH]n2)sc2ccc(Oc3ccccc3)cc12` yielded an IC50 in test [1] of over 100 µM. This molecule had an inhibition at 33 µM in [2] of 55%. The same molecule returned an inhibition at 10 µM in test [3] of under 25%.
For the molecule `COc1ccc2sc(C(=O)Nc3nn[nH]n3)c(Oc3ccccc3)c2c1`, the IC50 in test [4] was 3.5 µM; in test [5] it was 1.1 µM; in test [1] it was 10.1 µM; in [7] it was 4.9 µM. This molecule yielded an inhibition at 10 µM in [6] of 96.3%. Moreover, at 33 µM the inhibition in test [2] was 91.3%.
In turn, `CC(C)Oc1c(C(=O)Nc2nn[nH]n2)sc2ccc(OCc3ccccc3)cc12` had an IC50 in [1] of over 100 µM. Testing at 33 µM in [2] gave an inhibition of 41.6%. For the same molecule, the inhibition at 10 µM in [3] was under 25%.
For the molecule `COc1ccc2c(c1)c(OC(C)C)c(C(=O)Nc1nn[nH]n1)n2-c1ccccc1`, the IC50 was 11 µM in test [4], 12 µM in [5], over 100 µM in test [1] and 12 µM in test [7]. This molecule also returned an inhibition at 10 µM in test [6] of 46%. In addition, the inhibition at 33 µM in [2] was 82%.
In turn, `COc1cccc2c(OC(C)C)c(C(=O)Nc3nn[nH]n3)sc12` yielded an IC50 in test [1] of over 100 µM. The molecule also showed an inhibition at 33 µM in test [2] of under 25%. This molecule showed an inhibition at 10 µM in [3] of under 25%.
`CC(C)Oc1c(C(=O)Nc2nn[nH]n2)sc2ccc([N+](=O)[O-])cc12` came in with an inhibition at 100 µM in test [8] of under 5%. In test [2], the inhibition at 33 µM stood at 53%. For the same molecule, the inhibition at 10 µM in test [3] is under 25%.
In the case of `COc1cc2sc(C(=O)Nc3nn[nH]n3)c(OC(C)C)c2cc1OC`, the IC50 in test [4] was 4.5 µM; in test [5], 0.3 µM; in [1] it was 17.7 µM; in test [7], under 0.75 µM. Testing at 10 µM in [6] gave an inhibition of 80%. This molecule also gave an inhibition at 33 µM in test [2] of 81.7%.
`COc1ccc2c(OC(C)C)c(C(=O)Nc3nn[nH]n3)ccc2c1`: the inhibition at 10 µM in test [6] came out at 31.3%. The molecule also returned an inhibition at 33 µM in test [2] of 72.7%.
The molecule `COc1ccc2sc(C(=O)Nc3nn[nH]n3)c(OCc3ccccc3)c2c1` came in with an inhibition at 10 µM in test [6] of 80.8%. The same molecule registered an IC50 in [1] of 23.4 µM. Besides, in [2], testing at 33 µM gave an inhibition of 84.5%.
The corresponding values for `COc1ccc2ccc(C(=O)Nc3nn[nH]n3)c(OC(C)C)c2c1` are 51%, over 100 µM and 90.5%.
In test [1], `CC(C)Oc1c(C(=O)Nc2nn[nH]n2)sc2ccc(O)cc12` yielded an IC50 of 47.8 µM. Further, the inhibition at 33 µM in [2] worked out at 86%. In test [3], this molecule registered an inhibition at 10 µM of under 25%.
Regarding `COc1cc2sc(C(=O)Nc3nn[nH]n3)c(Oc3ccccc3)c2cc1OC`, the IC50 in test [4] is 4.9 µM; in [5] it was 9.7 µM; in test [1], 5.7 µM; in [7] it was under 0.75 µM. The same molecule had an inhibition at 10 µM in [6] of 96%. In addition, in [2], the inhibition at 33 µM worked out at 93.6%.
As to `COc1ccc2sc(C(=O)Nc3nnn[nH]3)c(OC(C)C)c2c1`, the IC50 was determined as 14.5 µM in test [9]; 0.2 µM in test [10]; 2.3 µM in test [11]; 4.5 µM in test [12]; 14.5 µM in [1]; 1.1 µM in test [13]. Besides, the results for the IC50 in test [14], in test [15] and in [7] were 0.3 µM, 5.5 µM and 0.3 µM, respectively. This molecule also registered an inhibition at 10 µM in test [6] of 94.7%. In addition, in test [2], the inhibition at 33 µM is 97.3%. The molecule also gave an inhibition in test [16] of under 20%.
On to `COc1ccc2c(OC(C)C)c(C(=O)Nc3nn[nH]n3)oc2c1`, for which the inhibition at 10 µM in test [6] stood at 77%. The molecule further gave an IC50 in [1] of 42.5 µM. In addition, at 33 µM the inhibition in test [2] was 99.5%.
Turning to `COc1cc2sc(C(=O)Nc3nn[nH]n3)c(OCc3ccccc3)c2cc1OC`, the IC50 was 2.5 µM in [4], 1.3 µM in test [5], 40 µM in [1] and under 0.74 µM in test [7]. Also, 10 µM produced 90.3% inhibition in test [6]. The inhibition at 33 µM in [2] was 90.7%.
Turning to `Cc1ccc2sc(C(=O)Nc3nn[nH]n3)c(OC(C)C)c2c1`, the inhibition at 100 µM in test [8] was under 5%. The same molecule gave an inhibition at 33 µM in [17] of under 25%. This molecule also gave an inhibition at 10 µM in [3] of under 25%.
`CC(C)Oc1c(C(=O)Nc2nn[nH]n2)sc2ccc(Cl)cc12` came in with an inhibition at 10 µM in test [6] of 73%. Further, the IC50 in [1] is over 100 µM. Also, the inhibition at 33 µM in [2] is 92%.
`COc1ccc2oc(C(=O)Nc3nn[nH]n3)c(OC(C)C)c2c1` showed an IC50 in test [1] of over 100 µM. For the same molecule, in test [2], the inhibition at 33 µM was determined as 43.3%. Also, in test [3], the inhibition at 10 µM was under 25%.
For `COc1ccc2c(OC(C)C)c(C(=O)Nc3nn[nH]n3)sc2c1`, the IC50 in [4] was determined as 0.9 µM; in test [5], 0.4 µM; in [1] it was 37 µM; in test [7], 0.3 µM. The inhibition at 10 µM in [6] stood at 92%. In test [2], this molecule returned an inhibition at 33 µM of 88.6%.
`COc1ccc2sc(C(=O)Nc3nn[nH]n3)c(OC)c2c1` registered an inhibition at 10 µM in test [6] of 59.8%. This molecule yielded an IC50 in test [1] of over 100 µM. In test [2], this molecule had an inhibition at 33 µM of 97.3%.
Molecule `CCCc1c2oc(C(=O)O)cc(=O)c2cc2c(=O)cc(C(=O)O)n(CC)c12` [NEDOCROMIL] showed an inhibition at 33 µM in test [17] of under 25%. In test [3], this molecule displayed an inhibition at 10 µM of under 25%.
In turn, `COc1ccc2sc(C(=O)Nc3nn[nH]n3)c(OC(C)(C)C)c2c1` showed an inhibition at 10 µM in test [6] of 62%. The same molecule displayed an IC50 in test [1] of over 100 µM. 33 µM produced 100% inhibition in test [2].
The corresponding values for `CC(C)Oc1c(C(=O)Nc2nn[nH]n2)sc2ccccc12` are 27.5%, over 100 µM and 65.8%.
Turning to `COc1ccc2c(OC(C)C)c(C(=O)Nc3nn[nH]n3)sc2c1Cl`, the inhibition at 33 µM in test [17] was under 25%. Also, the IC50 in test [1] is over 100 µM. The inhibition at 10 µM in test [3] is under 25%.
With `CCOc1c(C(=O)Nc2nn[nH]n2)sc2ccc(OC)cc12`, in test [6], 10 µM produced 92.5% inhibition. Further, the IC50 in test [1] was over 100 µM. In test [2], this molecule had an inhibition at 33 µM of 98%.
